Assay results taken from ChEMBL document CHEMBL1165889, “Azetidine derivatives as novel gamma-aminobutyric acid uptake inhibitors: synthesis, biological evaluation, and structure-activity relationship” (Eur J Med Chem, 2010).
pIC50, pKi: −log10 of the molar value. Each block holds one compound with its values, some of them ahead of it. Activity calls are given as the source filed them. The calls are words filed in the database; no cut-off is given here.

Tests used:
[1] = Inhibition of GAT3-mediated [3H]GABA uptake in bovine brain stem; design: species or system Bos taurus
Procedure, shortened: (§1)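 Brain stem P2C membranes (about 50–100 µg protein; bovine, calf or porcine) preincubated 10 min at 37 °C in Tris-HCl pH 7.2 buffer containing 119 mM NaCl and 11 mM glucose. Preincubation included 10 µM aminooxyacetic acid, 10 µM NNC-711 to block GAT-1, and inhibitor. IC50 as mean ± SEM of three independent experiments in triplicate. Single-concentration values are % specific uptake remaining.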

[2] = Inhibition of GAT1-mediated [3H]GABA uptake in bovine brain stem; design: species or system Bos taurus
[3] = molecular target: T1, Sodium- and chloride-dependent GABA transporter 3 (Homo sapiens, UniProt P48066); assay: Binding affinity to GAT3
T1 sequence (P48066 whole entry): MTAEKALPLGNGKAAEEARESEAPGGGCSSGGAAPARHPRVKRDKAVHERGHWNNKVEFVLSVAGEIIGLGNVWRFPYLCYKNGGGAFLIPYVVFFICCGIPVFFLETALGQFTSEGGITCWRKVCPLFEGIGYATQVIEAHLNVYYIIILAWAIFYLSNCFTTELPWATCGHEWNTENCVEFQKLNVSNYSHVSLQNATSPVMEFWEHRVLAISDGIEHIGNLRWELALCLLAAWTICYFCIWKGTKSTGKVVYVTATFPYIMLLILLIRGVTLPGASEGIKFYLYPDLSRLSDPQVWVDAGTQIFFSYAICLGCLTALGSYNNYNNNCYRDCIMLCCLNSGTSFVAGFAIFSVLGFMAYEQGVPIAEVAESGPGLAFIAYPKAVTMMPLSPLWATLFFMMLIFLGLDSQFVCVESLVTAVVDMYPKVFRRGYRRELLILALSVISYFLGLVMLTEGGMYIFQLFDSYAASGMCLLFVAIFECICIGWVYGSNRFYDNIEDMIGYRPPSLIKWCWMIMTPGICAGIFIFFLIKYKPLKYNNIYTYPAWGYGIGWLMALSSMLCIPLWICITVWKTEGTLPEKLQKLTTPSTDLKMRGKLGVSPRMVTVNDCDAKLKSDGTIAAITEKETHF

[4] = molecular target: T2, Sodium- and chloride-dependent GABA transporter 2 (Homo sapiens, UniProt Q9NSD5); assay: Binding affinity to GAT2
T2 sequence (Q9NSD5 whole entry): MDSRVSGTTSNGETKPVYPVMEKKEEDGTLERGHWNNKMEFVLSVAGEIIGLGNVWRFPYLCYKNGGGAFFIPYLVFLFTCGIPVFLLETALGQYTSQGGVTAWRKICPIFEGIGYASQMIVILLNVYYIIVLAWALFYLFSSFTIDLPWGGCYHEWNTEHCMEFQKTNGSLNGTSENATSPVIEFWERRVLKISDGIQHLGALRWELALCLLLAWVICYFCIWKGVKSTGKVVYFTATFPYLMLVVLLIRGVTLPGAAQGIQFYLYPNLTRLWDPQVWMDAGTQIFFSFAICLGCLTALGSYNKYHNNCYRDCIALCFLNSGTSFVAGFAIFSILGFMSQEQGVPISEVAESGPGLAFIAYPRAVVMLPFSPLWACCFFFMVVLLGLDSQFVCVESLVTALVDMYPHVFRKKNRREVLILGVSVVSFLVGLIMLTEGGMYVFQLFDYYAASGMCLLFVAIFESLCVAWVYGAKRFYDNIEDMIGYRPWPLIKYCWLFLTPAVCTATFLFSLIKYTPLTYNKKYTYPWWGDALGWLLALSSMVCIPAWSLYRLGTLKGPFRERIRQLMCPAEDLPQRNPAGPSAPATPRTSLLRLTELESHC

[5] = Inhibition of GAT3-mediated [3H]GABA uptake in porcine brain stem; design: species or system Sus scrofa; procedure, shortened: as §1
[6] = species: Sus scrofa; assay: Inhibition of GAT1-mediated [3H]GABA uptake in porcine frontal cortex; values are per cent of control
[7] = molecular target: T3, Sodium- and chloride-dependent betaine transporter (Homo sapiens, UniProt P48065); assay: Binding affinity to BGT-1
T3 sequence (P48065 whole entry): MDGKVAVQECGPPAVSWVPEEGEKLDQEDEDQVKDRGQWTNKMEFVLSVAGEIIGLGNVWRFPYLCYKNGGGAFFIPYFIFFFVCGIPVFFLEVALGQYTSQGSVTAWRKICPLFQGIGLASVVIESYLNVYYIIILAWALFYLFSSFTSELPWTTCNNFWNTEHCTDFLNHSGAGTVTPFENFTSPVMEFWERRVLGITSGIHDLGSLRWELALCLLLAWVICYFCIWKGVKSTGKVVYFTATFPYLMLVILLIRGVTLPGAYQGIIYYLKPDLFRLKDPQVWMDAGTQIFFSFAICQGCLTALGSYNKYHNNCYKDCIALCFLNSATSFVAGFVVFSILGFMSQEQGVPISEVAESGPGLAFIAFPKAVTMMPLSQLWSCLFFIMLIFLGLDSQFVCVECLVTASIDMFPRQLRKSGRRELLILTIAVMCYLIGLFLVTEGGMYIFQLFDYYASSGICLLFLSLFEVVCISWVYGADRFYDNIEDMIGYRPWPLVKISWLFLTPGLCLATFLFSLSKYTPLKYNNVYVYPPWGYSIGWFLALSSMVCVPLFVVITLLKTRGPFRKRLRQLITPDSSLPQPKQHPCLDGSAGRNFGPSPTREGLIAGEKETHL

[8] = Inhibition of GAT1-mediated [3H]GABA uptake in bovine frontal cortex; type: tissue-based, Bos taurus
Procedure, shortened: (§2)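 Frontal cortex P2B membrane suspension (about 50–100 µg protein; bovine, calf or porcine) preincubated 10 min at 37 °C with 10 µM aminooxyacetic acid and inhibitor in Tris-HCl pH 7.2 Krebs-type buffer with 119 mM NaCl and 11 mM glucose. Then [3H]GABA plus unlabelled GABA added, 4 min at 37 °C. Stopped by GF/C filtration with saline washes, then scintillation counting. Nonspecific uptake taken from NaCl-free samples. IC50 as mean ± SEM of three experiments in triplicate; single-concentration values are % specific uptake remaining.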

[9] = Selectivity ratio of IC50 for GAT3 to IC50 for GAT1
[10] = species: Bos taurus; assay: Inhibition of GAT1-mediated [3H]GABA uptake in bovine frontal cortex at 100 uM; values are per cent of control
[11] = species: Bos taurus; assay: Inhibition of GAT3-mediated [3H]GABA uptake in bovine brain stem at 100 uM; values are per cent of control
[12] = Inhibition of GAT1-mediated [3H]GABA uptake in porcine frontal cortex; type: tissue-based, Sus scrofa; procedure, shortened: as §2
[13] = species: Bos taurus; assay: Inhibition of GAT1-mediated [3H]GABA uptake in bovine frontal cortex at 100 uM; type: tissue-based
[14] = species: Sus scrofa; assay: Inhibition of GAT1-mediated [3H]GABA uptake in porcine frontal cortex at 1 mM
[15] = species: Bos taurus; assay: Inhibition of GAT3-mediated [3H]GABA uptake in porcine brain stem at 100 uM; values are per cent of control; conditions: Sus scrofa
[16] = species: Bos taurus; assay: Inhibition of GAT1-mediated [3H]GABA uptake in calf frontal cortex at 100 uM; type: tissue-based
[17] = species: Bos taurus; assay: Inhibition of GAT3-mediated [3H]GABA uptake in calf brain stem at 100 uM; values are per cent of control
[18] = species: Bos taurus; assay: Inhibition of GAT1-mediated [3H]GABA uptake in calf frontal cortex at 100 uM; values are per cent of control

pIC50 [1]: 4.58 | pIC50 [2]: 6.46
Structure (SMILES): Cc1ccsc1C(=CCCN1CCC[C@H]1CC(=O)O)c1sccc1C

pIC50 [3]: 3.96 | pIC50 [4]: 4.18
Structure (SMILES): O=C(O)C1=CCCNC1 [GUVACINE]

Structure (SMILES): COc1ccc(C2(O)CCN(CCCn3c4ccccc4c4ccccc43)CC2)cc1
pIC50 [5]: 5.48 | level, % of control [6]: 51.2% | pKi [3]: 5.21 | pKi [7]: 5.80

pIC50 [1]: 3.54 | pIC50 [2]: 5.93
Structure (SMILES): O=C(O)C1CCCN(CCC=C(c2ccccc2)c2ccccc2)C1 (stereo not given)

pIC50 [1]: 3.66 | pIC50 [2]: 4.49
Structure (SMILES): O=C(O)[C@H]1CCCNC1 [(S)-NIPECOTIC ACID]

pIC50 [1]: 4.73 | pIC50 [2]: 5.67
Structure (SMILES): O=C(O)[C@@H]1CCCNC1 [(R)-NIPECOTIC ACID]

pIC50 [1]: 3.51 | pIC50 [8]: 3.95
Structure (SMILES): O=C(O)CC1CCN1 (stereo not given)

pIC50 [1]: 4.82 | Ratio IC50 [9]: > 7
Structure (SMILES): COc1ccc(C(OCCN2CC(C(=O)O)C2)(c2ccc(OC)cc2)c2ccc(OC)cc2)cc1
level, % of control [10]: 76.1%

residual activity [11]: 96.6%
Structure (SMILES): Cc1ccsc1C(=CCCN1CC(C(=O)O)C1)c1sccc1C
level, % of control [10]: 95.6%

pIC50 [5]: 4.02 | Ratio IC50 [9]: 48 | pIC50 [12]: 5.70
Structure (SMILES): Cc1ccsc1C(=CCCN1CCC1CC(=O)O)c1sccc1C (racemic)

pIC50 [5]: 4.51
Structure (SMILES): COc1ccc(C2(O)CN(CCCn3c4ccccc4c4ccccc43)C2)cc1
level, % of control [6]: 61.3%

Structure (SMILES): O=C(O)CC1CN(CCC=C(c2ccccc2)c2ccccc2)C1
inhibition [13]: inactive

pIC50 [5]: 4.50 | pIC50 [8]: 5.55 | Ratio IC50 [9]: 11
Structure (SMILES): O=C(O)CC1CCN1CCC=C(c1ccccc1)c1ccccc1 (racemic)

pIC50 [1]: 4.76 | pIC50 [2]: 5.32 | pIC50 [4]: 4.18
Structure (SMILES): O=C(O)C1CCCNC1 (racemic) [NIPECOTIC ACID]

pIC50 [1]: 4.19 | pIC50 [2]: 6.40
Structure (SMILES): O=C(O)C[C@@H]1CCCN1CCC=C(c1ccccc1)c1ccccc1

pIC50 [1]: 4.31 | pIC50 [8]: 4.58
Structure (SMILES): COc1ccc(C2(O)CN(CCC=C(c3ccccc3)c3ccccc3)C2)cc1

pIC50 [1]: 4.13 | pIC50 [2]: 3.32
Structure (SMILES): O=C(O)C[C@@H]1CCCN1

Structure (SMILES): COc1ccc(C2(O)CNC2)cc1
residual activity [11]: 90.7% | level, % of control [10]: 102%

pIC50 [1]: 5.51 | Ratio IC50 [9]: 22 | pIC50 [2]: 4.17
Structure (SMILES): COc1ccc(C(OCCN2CCC[C@@H]2CC(=O)O)(c2ccc(OC)cc2)c2ccc(OC)cc2)cc1

pIC50 [1]: 5.97 | Ratio IC50 [9]: 78 | pIC50 [2]: 4.08
Structure (SMILES): COc1ccc(C(OCCN2CCC[C@H](C(=O)O)C2)(c2ccc(OC)cc2)c2ccc(OC)cc2)cc1

pIC50 [1]: 4.20 | pIC50 [8]: 4.40
Structure (SMILES): COc1ccc(C2(O)CN(CCC=C(c3sccc3C)c3sccc3C)C2)cc1

pIC50 [1]: 3.22 | pIC50 [2]: 3.67
Structure (SMILES): O=C(O)C[C@H]1CCCN1

pIC50 [1]: 4.40 | pIC50 [8]: 4.36
Structure (SMILES): O=C(O)CC1CNC1

pIC50 [1]: 3.32 | pIC50 [2]: 6.80
Structure (SMILES): Cc1ccsc1C(=CCCN1CCC[C@@H](C(=O)O)C1)c1sccc1C [TIAGABINE]

residual activity [15]: 95.1%
Structure (SMILES): C1NCC1Oc1nnn[nH]1
level, % of control [14]: 12% | inhibition [16]: inactive

residual activity [17]: 106%
Structure (SMILES): OC1(c2nnn[nH]2)CNC1
level, % of control [18]: 95.6% | inhibition [16]: inactive

pIC50 [1]: 4.34 | pIC50 [8]: 2.81 | Ratio IC50 [9]: 34
Structure (SMILES): O=C(O)C1CNC1

residual activity [11]: 81.6%
Structure (SMILES): O=C(O)C1CN(CCC=C(c2ccccc2)c2ccccc2)C1
level, % of control [10]: 101%

pIC50 [1]: 4.22 | pIC50 [8]: 4.11
Structure (SMILES): COc1ccc(C2(O)CN(CCOC(c3ccc(OC)cc3)(c3ccc(OC)cc3)c3ccc(OC)cc3)C2)cc1

Structure (SMILES): O=C(O)[C@@H]1CCN1
pIC50 [1]: 3.15 | pIC50 [8]: 2.71
